In ChEMBL document CHEMBL4513216, “Probing the Open Global Health Chemical Diversity Library for Multistage-Active Starting Points for Next-Generation Antimalarials” (ACS Infect Dis, 2020):

Experiment: Toxicity liver stage against HepG2, at 10uM
Type: cell-based
Design: test concentration 10 uM, cell line HepG2-A16-CD81EGFP
Settings: human, HepG2-A16-CD81EGFP cells; read-out: INHIBITION
Outline: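 Uninfected HepG2-A16-CD81EGFP cells, 3 × 10^3 per well, 1536-well, plated on prespotted compound at 10 μM final, parasite-free screening media added to match infected plates; puromycin 10 μM positive, DMSO 0.5% negative; run in parallel with 48 h PbLuc assay at 37 °C, 5% CO2; viability by CellTiter-Glo luminescence, normalized to controls.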

| Compound | cytotoxicity at 10 µM |
| --- | --- |
| CC(C)n1ccnc1CN1CCOC(CCc2ccccc2)C1 (stereo not given) | -132% |
| O=C(c1ccc2c(c1)CCCC2)N1CCOCC1c1ncon1 (stereo not given) | -7% |
| O=C(C1CCC1)N1CCC2(CCCN2CC2CC2)CC1 | -2.45% |
| CC(C)N1CCc2[nH]nc(C(=O)N3CCN(C)CC3)c2C1 | -3.75% |
| O=C(CCc1ccccc1)N1C[C@H]2CCN[C@H]2C1 | -4.22% |
| CCCNC(=O)COc1cccc(-c2nc(C(C)C)no2)c1 | -77.9% |
| CN(Cc1ccc(F)cc1)[C@@H]1CN(S(C)(=O)=O)C[C@H]1O | -3.22% |
| O=C(O)CCc1ccc(S(=O)(=O)Nc2cnn(CC(F)(F)F)c2)cc1 | -7.52% |
| CCc1csc(C2CCCN(C(=O)CCn3cc(C)cn3)C2)n1 (stereo not given) | 1.82% |
| COc1cccc(N2CCC(N3C[C@@H](NC(C)=O)[C@H](C(C)C)C3)CC2)c1 | -9.98% |
| CCC(=O)N1CCCC1c1ccsc1 (stereo not given) | -6.05% |
| COc1ccnc(N2CCN(CC(O)CN3CCOCC3)CC2)n1 (stereo not given) | -3.44% |
| Cc1cccc(CN2CCc3[nH]nc(C(=O)N4CCOCC4)c3C2)n1 | 6.31% |
| Cc1ccc2c(c1)OCCCC2NCc1nccn1CC(C)C (stereo not given) | -0.77% |
| CNC(=O)Cc1nc(CNc2ccc(SC)c(F)c2)cs1 | -1.99% |
| CN(C)CCN(C)C[C@H]1CN2CC[C@H]1C[C@@H]2CNC(=O)Nc1ccsc1 | 9.53% |
| CN1CCN(C2CCN(CCOc3cccc(F)c3)CC2)C1=O | -2.45% |
| CC(=O)N1CCC(Nc2cc(F)ccc2OCC2CCCO2)CC1 (stereo not given) | -14.3% |
| O=C(c1cc(-c2cccs2)on1)N1CCCCC1Cn1cccn1 (stereo not given) | -2.93% |
| CC(C)COC1CC2(CCN(C(=O)Cc3ccccn3)CC2)C1 | -113% |
| CCn1ncc2c1CCCC2NCc1cc(OC)cc(OC)c1 (stereo not given) | 3.24% |
| CC(=O)NC1CCCN(C(=O)NCCOc2ccc3c(c2)OCO3)C1 (stereo not given) | -31% |
| Cc1cc(C)n(CC2CN(Cc3cccc(C(N)=O)c3)CCO2)n1 (stereo not given) | -4.97% |

| Compound | cytotoxicity at 10 µM |
| --- | --- |
| Nc1nc(N)c2c(n1)OC1(CCN(C(=O)CC3CCCCN3)CC1)C2 (stereo not given) | -0.24% |
| COCCNC(=O)c1cnc(C)nc1C | 24.5% |
| Cc1ncsc1C(=O)N1CCC(O)(Cn2c(C)cc3ccncc32)CC1 | 9.59% |
| CNC(=O)[C@H]1C[C@@H]2CN(C(=O)c3ccc(C)nc3)C[C@@H]2N1C | -107% |
| COCC(=O)NC(c1ccc(Cl)cc1)C(F)(F)F (stereo not given) | 6.76% |
| Cc1cccc(C(=O)N2CCC(Cc3cnc4[nH]ccc4c3)CC2)n1 | 12.2% |
| O=c1[nH]c(CCN2CCCC2Cn2cncn2)nc2ccccc12 (stereo not given) | -5.48% |
| CN(C)C(=O)COC1COC2(CCN(CC3CCOCC3)CC2)C1 (stereo not given) | -113% |
| Cn1ccc(C(=O)N2CCOC(c3ccccc3)C2)cc1=O (stereo not given) | -0.944% |
| c1cc(-c2cnc(NC3CC3)nc2[C@@H]2CCCO2)ccn1 | 8.72% |
| COCCN1C(=O)CC[C@@H]2[C@@H]1CCN2S(=O)(=O)C1CC1 | -98.4% |
| Cc1ccc(N2CCc3ncnc(N(C)C)c3CC2)nn1 | -102% |
| COc1cccc(CC(=O)NCC(Cc2ccc(F)cc2)C(N)=O)c1 (stereo not given) | 4.78% |
| CC(C)OCCOCc1cccc(NC(=O)NCC(=O)N(C)C)c1 | -5.53% |
| CCn1nnc2c1C(COC)CN(C(=O)COc1ccccc1)C2 (stereo not given) | -17.1% |
| CC1CN(Cc2cccnc2)CCN1c1ccc2nncn2n1 (stereo not given) | -11.1% |
| Cc1cccc(-c2nnc(C(C)NCCn3cc(C)cn3)o2)c1 (stereo not given) | -8.32% |
| Cc1ncc2c(n1)CN(C=C1NN=C(c3occc3C)O1)CC2 | -2.7% |
| CNC(=O)[C@H]1C[C@@H]2CN(c3cc(OC)ncn3)C[C@@H]2N1C(C)C | -8.84% |
| CC(C)CNC[C@H]1O[C@H](Cc2cc(-c3ccccn3)on2)CC[C@@H]1O | -0.238% |
| Cc1occc1C(=O)NCCOc1ccc(C(F)(F)F)cn1 | -7.62% |
| Cc1cc(C)n(CC2CCCN2CC(=O)N(C)Cc2ccc(C)o2)n1 (stereo not given) | -15.4% |
